High-throughput results: PubChem BioAssay, Sanford-Burnham Center for Chemical Genomics
A selection: hits, their analogues and other compounds. The true share with any hit is near 1.5%.
EBI2 antag – EBI2 receptor antagonists, beta-arrestin recruitment, primary screen, cell-based, luminescence, 7a,25-OHC stimulation, uHTS | G-protein coupled receptor 183 (Homo sapiens), P32249 | 7a,25-OHC stimulated | inhibition, % at 5 µM | actives 0.81% (n = 360,000); in the data active = inhibition above about 38%;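 also: enzyme fragment complementation signal reports receptor beta-arrestin coupling in cells; 0% = agonist plus DMSO wells and 100% = wells without agonist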
Target sequence (P32249 whole entry, looked up, the tested form may be a part): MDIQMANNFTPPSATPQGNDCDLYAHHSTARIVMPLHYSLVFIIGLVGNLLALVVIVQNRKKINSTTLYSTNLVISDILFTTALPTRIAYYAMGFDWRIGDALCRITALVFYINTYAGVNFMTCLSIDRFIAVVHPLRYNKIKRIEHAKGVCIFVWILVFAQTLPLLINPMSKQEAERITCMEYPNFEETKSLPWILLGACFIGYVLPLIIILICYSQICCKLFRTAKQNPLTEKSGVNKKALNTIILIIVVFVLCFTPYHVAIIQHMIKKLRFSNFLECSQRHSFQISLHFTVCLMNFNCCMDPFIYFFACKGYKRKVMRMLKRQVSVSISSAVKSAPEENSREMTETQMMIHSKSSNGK
CXCR6 block – CXCR6 receptor inhibitors, primary screen, cell-based, beta-arrestin, luminescence, CHO-K1 PathHunter, 1536-well; inhibition, % at 20 µM; actives 0.36% (n = 360,000); in the data active = inhibition above about 34%, passing the limit was not always enough;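 also: antagonist mode with CXCL16 agonist at 10 nM final; 0% = 10 nM CXCL16 with DMSO and 100% = unstimulated wells without agonist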
CCR6 antagonist – CCR6 receptor antagonists, primary screen, cell-based, CHO-K1, luminescence, beta-arrestin, uHTS; CHO-K1 CCR6 PathHunter beta-arrestin, CCL20-stimulated; inhibition, % at 20 µM; actives 0.49% (n = 340,000); AID 493098, 2011;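 active = compounds whose inhibition of the agonist-driven luminescence signal at 20 µM reaches about 50%, limit read from the data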;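 also: cells stimulated with CCL20 at 14 nM final; plate controls were DMSO with CCL20 for no effect and DMSO without agonist for full effect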
APJ antag – antagonists of human apelin receptor APJ, primary screen, CHO-K1 cells, beta-arrestin complementation, luminescence; inhibition, % at 20 µM; actives 0.32% (n = 330,000); AID 2521, 2010;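 active = inhibition above about 40% at 20 µM, limit read from the data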;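 also: cells challenged with 10 nM apelin-13 agonist together with compound; plate controls were apelin-13 plus DMSO wells for no effect and DMSO wells lacking apelin-13 for full effect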
APJ ag – agonists of human apelin receptor APJ, primary screen, CHO-K1 cells, PathHunter beta-arrestin, luminescence | 0% DMSO wells, 100% apelin | actives 0.11% (n = 330,000) | activation, % at 20 µM | AID 2520, 2010;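 active = activation more than six SD over the plate average, tested at 20 µM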;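 also: 0% = DMSO alone and 100% = apelin-13 at 10 nM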
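assay system = CHO-K1 APJ beta-arrestin complementation cell line | input = cell density 1000 per well | dosing = compound 20 µM once, DMSO 1% | timing = compound 90 min 25 °C, reagent 1 h | measured by = luminescence from split beta-galactosidase complementation, Galacton Star/Emerald II substrate | read-out basis = APJ agonist activity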
* marks the source's active call; other numbers are inactive results; . = not tested or not shown.

SMILES	EBI2 antag	CXCR6 block	CCR6 antagonist	APJ antag	APJ ag
Cc1ccc(-n2sc3ccccc3c2=O)cc1	10	0	52*	-33	1
CSc1ccc(CN2CCC2(C)C(=O)NC2CCN(Cc3ccccc3)CC2)cc1 (stereo unspecified)	0	-3	.	.	.
NNC(=S)NC1CC2CC1C1C=CCC21 (stereo unspecified)	3	24	32	26	-11
CS(=O)(=O)N(CC(=O)N1CCN(c2ccccc2)CC1)c1cc(C(F)(F)F)ccc1Cl	46*	1	7	8	-6
CC(C)c1ccc(C2CC(=O)c3cnc(N4CCc5ccccc5C4)nc3C2)cc1 (stereo unspecified)	-7	6	1	15	1
CS(=O)(=O)N1CCCC(C(=O)NCCc2ccc(Cl)cc2)C1 (stereo unspecified)	7	4	14	10	-2
O=C(/C=C/c1cccs1)c1ccc([N+](=O)[O-])cc1	1	-28	2	-26	2
N#C/C(=C/c1ccc(-c2cccc([N+](=O)[O-])c2)o1)C(=O)Nc1nc(-c2cccs2)cs1	7	22	69*	.	.
CCC(C)Nc1nc(Cl)nc(N(C#N)CN2C(=O)c3ccccc3S2(=O)=O)n1 (stereo unspecified)	10	22	-2	1	-2
COc1ccccc1N1CCN(Cc2ccc(OC)c(OC)c2OC)CC1	-3	-1	6	1	-5
Cc1ccc(O)c(N=Nc2nccs2)c1	6	52*	.	-31	-9
Cn1nc(C(C)(C)C)cc1C(=O)N1CCCCC1c1cc(C(=O)Nc2ccc(F)c(Cl)c2)no1 (stereo unspecified)	-1	3	.	.	.
Cc1ccc(S(=O)(=O)N2[C@@H](c3ccccc3F)C(C(=O)O)=CC[C@H]2c2cccc(Cl)c2)cc1	2	1	6	-9	-4
CN(C)S(=O)(=O)c1ccc(C(=O)Nc2ccc3c(c2)CCC3)cc1	56*	9	7	8	-1
COc1ccc2[nH]c(=O)c(C(c3nnnn3C3CCCCC3)N3CCN(C)CC3)cc2c1 (stereo unspecified)	-5	-12	12	-1	-2
CCOC(=O)[C@]12CCCC=C1N(Cc1ccc3c(c1)OCO3)C(=O)[C@H](CC(=O)N1CCN(C(=O)C3CC3)CC1)C2	6	-3	.	.	.
O=C(Cn1nc2n(c1=O)-c1ccccc1SC2)N/N=C/c1cccnc1	-4	8	-3	-12	-3
O=C(c1ccc2nc[nH]c2c1)N1CCN(c2cccc(C(F)(F)F)c2)CC1	-33	-3	11	-17	0
COc1ccc2c(c1)c1ccc3c(c1n2C)C(=O)C=CC3=O	0	79*	106*	44*	-1
Cc1ccc2nc(C(Cl)(Cl)Cl)nc(N/N=C/c3ccc([N+](=O)[O-])cc3)c2c1	-3	2	17	.	.
COc1cccc(C(=O)O[C@@H]2[C@H](Cc3ccccc3)NS(=O)(=O)[C@H]3C[C@@H]4C=C[C@]23O4)c1	3	-10	0	9	0
CCOc1ccc(N=C/C=C/c2ccccc2)c(O)c1	-9	-5	52*	-12	6
CN(C)c1ccc(/C=N/N=C2/NC(=O)/C(=C/c3ccc([N+](=O)[O-])cc3)S2)cc1	-7	38	53*	25	-3
CC1=NNC(=O)/C1=C\c1cn(-c2ccccc2)nc1-c1ccc(F)cc1	86*	-4	9	.	.
Cc1ccc(S(=O)(=O)N2CC=C(C(=O)NCc3ccc(F)cc3)CC2)cc1	12	-8	.	3	14
SMILES	EBI2 antag	CXCR6 block	CCR6 antagonist	APJ antag	APJ ag
O=C(COC(=O)C1CCN(S(=O)(=O)c2cccs2)CC1)c1ccc2c(c1)OCCO2	1	-9	10	12	-3
COc1cccc(C(C)(O)c2nc(-c3ccc(C)c(C)c3)cs2)c1 (stereo unspecified)	2	-10	.	.	.
CC1=C(C(=O)OC2CCCC2)C(c2ccc(C)o2)C2=C(CC(c3cccs3)CC2=O)N1 (stereo unspecified)	32	26	58*	4	-3
CCOC(=O)CSC1=NC(=O)/C(=C\c2ccc(OC(C)=O)cc2)S1	-15	30	78*	33	-4
N#Cc1ccc(NCC(=O)N2CCN(S(=O)(=O)c3ccccc3)CC2)cc1	35	-2	3	-1	-2
O=C(O)c1cc2c(s1)-c1ccccc1OC2	5	1	2	-15	-1
CC1(C(=O)NCc2ccccc2)Cc2c(-c3ccc4c(c3)OCO4)ccnc2O1 (stereo unspecified)	-4	-3	.	.	.
CCOC(=O)C1CCCN(C2=NC(=O)/C(=C/c3ccc(N(C)C)cc3)S2)C1 (stereo unspecified)	45*	2	24	15	-2
OCc1ccc(O)c2ncccc12	-4	-1	10	-8	-1
Cc1ccccc1N(CC(=O)NC1CCCC1)C(=O)C1(C)CC(=O)N=C2C=CC=CN21 (stereo unspecified)	1	4	3	18	-4
Cc1nn(C)c2ncc(C(N)=O)c(Oc3ccc(Cl)cc3)c12	-4	3	8	2	1
CCN(CC)c1ccc2c(Cl)c(Br)c(=O)oc2c1	54*	34	46	31	-2
CCOc1cc(C(=O)CSc2nnc(CNc3ccc(Cl)cc3)o2)ccc1NC(=O)CC	56*	-8	5	4	2
N#C/C(=C\c1ccc(O)c(O)c1)S(=O)(=O)c1ccccc1	8	23	53*	19	-7
CC(C)COCc1ccc(O)c2ncccc12	44*	17	33	2	-3
O=C(CNc1ccc(Cl)cc1)c1ccc(Br)cc1	32	38	62*	83*	-12
CN(C)CC1CCC/C(=C\c2ccc(OC(=O)/C=C/c3ccccc3)cc2)C1=O (stereo unspecified)	4	34	62*	.	.
Cc1cccc(C2(c3cccc(C)c3)CC2C(=O)Nc2ccc([N+](=O)[O-])cc2O)c1 (stereo unspecified)	20	14	58*	-24	0
CC(NS(=O)(=O)c1ccc2[nH]c(=O)[nH]c2c1)c1ccc(F)cc1 (stereo unspecified)	8	0	.	.	.
CCCCC1C(=O)N(c2ccccc2)N(c2ccc(O)cc2)C1=O (stereo unspecified)	22	43*	57*	22	-7
O=C(Nc1ccc(Cl)cc1)Nc1ccccc1Sc1ncc([N+](=O)[O-])s1	39	34	50*	8	-2
COc1cccc2sc(Nc3nnc(-c4ccc(F)cc4)o3)nc12	-6	-7	-5	1	-3
COc1cc(OC)cc(C(=O)Nc2nc(-c3ccccc3)c(-c3ccccc3)o2)c1	3	18	62*	10	-3
Cc1sc2ncnc(SCC(=O)NC(C)(C)C)c2c1C	-9	-1	6	2	-3
CC/C(=C\C1CCCCC1)C(NP(=O)(c1ccccc1)c1ccccc1)c1ccccc1 (stereo unspecified)	-22	44*	35	21	-2
O=C1C=C(c2ccc(O)cc2)C[C@@H](c2ccc3c(c2)OCO3)C1	16	6	18	0	-3
O=C(c1ccccc1)N1CCC(c2nc(-c3ccc(S(=O)(=O)N4CCOCC4)cc3)no2)CC1	21	8	-2	21	-2
